# Compound activity: PubChem BioAssay, Broad Institute
# FGF22 binding = binders of recombinant human FGF22 by thermal shift | SYPRO orange fluorescence; percent of sucrose octasulfate shift, DMSO zero | activity (Tm shift, normalised), % at 9.99 µM | Q9HCT0 | 1.5% of 340,000 active;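 active = mean Tm shift, scaled 0 neutral to 100 positive control, at about 1.3% or above, every replicate too, limit read from the data; inconclusive = no clear call, values can overlap the other calls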
# E-sel inducer = E-selectin induction on HUVECs | P16581 | HUVEC E-selectin immunofluorescence imaging; normalized: neutral wells 0, TNF-alpha wells 100 | activation, % at 7.58 µM | 0.37% of 260,000 active | AID 686992;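 active = mean E-selectin-positive cell signal at least 10% of the positive control, reached in at least 60% of replicates, without over 20% cell loss; inconclusive = no rule given, readout overlaps actives, possibly toxicity-flagged; inactive = the rest, including those meeting only one limit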
#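 assay system = HUVEC, human umbilical vein endothelial cells | input = 3,000 HUVEC seeded per well | medium = EGM-2 growth medium on 0.1% gelatin-coated wells | dosing = one compound dose added by pin transfer | signal = immunofluorescence imaging | read-out basis = % PE-positive cells | control set = TNF-alpha, DMSO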
# DENV2 CPE rescue = DENV2-induced cell death inhibition; DENV2-infected cells, cytopathic effect rescue, plate reader; AID 651640; 1.7% of 350,000 active; CPE inhibition, % at 9.99 µM; in the data active = CPE inhibition above about 20%, passing the limit was not always enough; inconclusive = no clear call, values can overlap the other calls; tested in BHK-21 cells;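 also: 0% = median of neutral control wells and 100% = median of positive control wells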
# F508del corr = CFTR F508del correction in bronchial cells. 0.36% of 350,000 active. activity (quench increase), % at 7.58 µM. CFBE cells, YFP halide quenching; stimulated with forskolin plus potentiator P3; % fluorescence drop versus neutral controls;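 active = mean added fluorescence quench of at least 8% versus neutral control, with both replicates also reaching 8%; inconclusive = only one of the mean or replicate conditions met; inactive = mean below 8% and not both replicates reaching 8%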;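 also: cells transiently co-express mutant CFTR-F508del with the halide-sensitive YFP; corrector assay measuring rescue of mutant channel to the surface after 24 h compound exposure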
# ERAP1 inh = ERAP1 (human) enzyme inhibition. inhibition, % at 10.7 µM. recombinant ERAP1, Leu-AMC fluorescence, 60 min. Q9NZ08. AID 652197. 0.15% of 340,000 active;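 active = mean replicate inhibition of at least 30%, or all replicates individually reaching that 30% level; inactive = mean below 30% and not every replicate reaching it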;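 also: 0% = neutral control wells and 100% = L-leucinethiol positive control wells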
# * = called active by the depositor; ? = inconclusive; nt = not tested or not shown. Sampled rows, rich in hits. Any-hit rate of the full collection: about 3.7%.
SMILES,FGF22 binding,E-sel inducer,DENV2 CPE rescue,F508del corr,ERAP1 inh
Cc1[nH]nc2c1C(c1cccs1)C1=C(CCCC1=O)N2 (stereo not drawn),43*,1,2,-1,2
C[C@@H]1CN([C@@H](C)CO)C(=O)c2cc(NC(=O)Nc3ccc(C(F)(F)F)cc3)ccc2O[C@@H]1CN(C)C,0,0,22*,-1,6
Cc1ccc(S(=O)(=O)N(C)C[C@H]2Oc3ccc(NS(=O)(=O)c4cn(C)cn4)cc3CC(=O)N([C@@H](C)CO)C[C@@H]2C)cc1,nt,0,nt,-3,nt
CCC(=O)N1CC2(C1)CN(C(=O)Nc1ccccc1F)[C@H](CO)c1[nH]c3cc(OC)ccc3c12,0,1,-9,-3,-1
O=C(O)C[C@H]1CC[C@@H](NC(=O)Nc2cc(F)ccc2F)[C@@H](CO)O1,0,0,1,-1,2
CC(=O)Nc1cccc(NC(=O)CSc2nnc(NC(=O)c3ccco3)s2)c1,1.5*,0,?,0,-20
CS(=O)(=O)Nc1ccc2c(c1)[C@@H]1C[C@@H](CC(=O)NCCc3ccccc3)O[C@@H](CO)[C@@H]1O2,0,2,7,2,0
c1ccc(-c2csc(-c3ccc(-c4csnn4)cc3)n2)cc1,0,0,54*,-33,-3
CCC(=O)N(CC(C)C)C[C@@H]1[C@@H](c2ccccc2)[C@@H](CO)N1S(C)(=O)=O,nt,0,29*,0,nt
O=C(C[C@H]1C[C@H]2c3cc(NC(=O)NC4CCCC4)ccc3O[C@H]2[C@@H](CO)O1)NC1CCCC1,0,-1,-5,0,2
CC(C)(C)C1CCc2c(sc3nc(SCC(=O)O)nc(N)c23)C1 (stereo not drawn),0,0,2,1,2
C[C@@H]1CN([C@@H](C)CO)C(=O)c2cccc(NC(=O)Nc3ccccc3)c2O[C@@H]1CN(C)C(=O)Nc1ccc(C(F)(F)F)cc1,0,1,38*,2,0
COc1ccc(NC(=O)Nc2ccc3c(c2)C(=O)N([C@@H](C)CO)C[C@@H](C)[C@@H](CN(C)S(=O)(=O)c2ccc(Cl)cc2)O3)cc1,0,18,2,2,3
C[C@@H]1CN([C@H](C)CO)C(=O)c2cc(NC(=O)CCCN(C)C)ccc2O[C@@H]1CN(C)Cc1ccc(C(F)(F)F)cc1,0,-6,-3,2,-6
O=C(Cc1ccncc1)NCC[C@@H]1CC[C@@H](NC(=O)C2CCCC2)[C@H](CO)O1,0,0,9,0,1
CCN1CCN(c2ccc(S(=O)(=O)N3CCCCC3)cc2NC(=O)c2cccc(C)c2)CC1,0,4,1,2,1
C/C(CC(=O)Nc1ccc(C)c(Cl)c1)=N\NC(=O)Cc1cnc(N)s1,43*,nt,4,2,1
COc1ccccc1NC(=O)N1C[C@H]2[C@@H](c3ccccc31)[C@H](CO)N2C(=O)C1CCCC1,0,0,-8,4,1
Nc1ncnc2c1ncn2[C@@H]1O[C@H](C(=O)N[C@@H](CCc2ccccc2)C(=O)O)[C@@H](O)[C@H]1O,0,0,28*,-3,3
CCCC#Cc1ccc2c(c1)[C@@H]1[C@@H](CCN1S(=O)(=O)c1ccccc1F)[C@@H](CO)N2,nt,1,16,-1,2
O=C(O)c1cc(N2N=C(C(F)(F)F)/C(=C/C=C/c3ccco3)C2=O)ccc1Cl,nt,nt,nt,0,33*
N#CCC(=O)N/N=C/c1cn(Cc2cccc3ccccc23)c2ccccc12,0,1,11,11*,3
CN(C)C(=O)C[C@H]1CC[C@H]2[C@@H](COC[C@H](O)CN2CC2CCCC2)O1,0,0,48*,-1,1
CCCNC(=O)N1CC2(C1)[C@H](c1ccccc1)[C@H](CO)N2C(=O)CC1CC1,1,0,23*,0,2
Fc1ccccc1/C=N/NC(=S)Nc1ccc(Cl)cc1Cl,0,1,11,12*,1
SMILES,FGF22 binding,E-sel inducer,DENV2 CPE rescue,F508del corr,ERAP1 inh
COc1cccc(-c2cnc3c(c2)C(=O)N([C@@H](C)CO)C[C@@H](C)[C@@H](CN(C)CC2CC2)O3)c1,nt,0,nt,-2,nt
C[C@@H]1CN([C@@H](C)CO)C(=O)c2cc(-c3cccnc3)cnc2O[C@@H]1CN(C)Cc1ccc(-c2ccccc2)cc1,0,0,37*,3,-2
Cc1nc2cc(NC(=O)CS(=O)(=O)c3ccccc3)ccc2s1,0,-1,0,-2,-3
CO[C@H]1CN(C)C(=O)c2ccc(NC(=O)C3CCCCC3)cc2OC[C@H](C)NC[C@H]1C,0,0,-1,2,-2
C[C@H]1CN([C@@H](C)CO)C(=O)Cc2cc(NS(C)(=O)=O)ccc2O[C@H]1CN(C)C(=O)Nc1ccc2c(c1)OCO2,-1,-3,?,-2,nt
Cc1noc(C)c1NC(=O)Nc1ccc2c(c1)C(=O)N([C@H](C)CO)C[C@H](C)[C@H](CN(C)S(C)(=O)=O)OCCCC[C@H](C)O2,0,0,-6,1,-1
CC(C)C#Cc1cnc2c(c1)C(=O)N([C@H](C)CO)C[C@H](C)[C@@H](CN(C)C(=O)c1ccccn1)O2,0,0,12,0,-2
CN(C)C(=O)c1ccc(-c2ccc([C@@H]3[C@@H](CO)N(C(=O)C4CCC4)[C@H]3C#N)cc2)cc1,0,1,50*,-7,-2
COC(=O)C1CC23C=CCN4CCC5(c6ccccc6NC15C2C)C43 (stereo not drawn),0,2,4,10*,-4
COc1ccc(NC(=S)NNC(=O)c2cccnc2)cc1OC,0,nt,?,-2,-5
COCCN1CCN(Cc2nc(C3(c4ccc(C)cc4)CCCC3)no2)CC1,43*,5,2,-3,0
CCCN1C[C@@H](C)[C@@H](OC)CN(C)C(=O)c2ccc(NC(=O)c3ccccc3)cc2OC[C@@H]1C,0,0,4,0,2
COC(=O)NC1(C(F)(F)F)C(=O)Nc2c1c(=O)n(C)c(=O)n2C (stereo not drawn),43*,0,-9,-4,-1
C[C@H](CO)N1C[C@H](C)[C@@H](CN(C)Cc2cccc(C(F)(F)F)c2)OCc2cn(nn2)CCCC1=O,0,0,-4,-4,0
O=C(COC(=O)C1CC(=O)N(Cc2ccco2)C1)Nc1ccccc1[N+](=O)[O-] (stereo not drawn),0,nt,-7,3,-2
Cc1ccc(NC(=O)C2CCN(S(C)(=O)=O)CC2)cc1Cl,0,nt,29*,-2,-2
O=C(C1CCC1)N1CC2(C1)[C@@H](c1ccccc1)[C@@H](CO)N2CC1CCCC1,nt,0,nt,nt,nt
C[C@H]1CN([C@@H](C)CO)C(=O)c2cc(N(C)C)ccc2O[C@H]1CN(C)S(=O)(=O)c1ccccc1,0,3,31*,3,-1
COCC#Cc1ccc([C@@H]2[C@H]3CN(Cc4ccccc4F)CCCCN3[C@H]2CO)cc1,0,0,47*,4,0
